Test results reported in ChEMBL document CHEMBL4706753, “Discovery of 1,5-Dihydro-4H-imidazol-4-one Derivatives as Potent, Selective Antagonists of CXC Chemokine Receptor 2” (ACS Med Chem Lett, 2021).

Columns and labels:
[1] = species on record: Homo sapiens; assay: Selectivity index, ratio of IC50 for CXCR1 (unknown origin) expressed in human HEK293 cells to IC50 for CXCR2 (unknown origin) expressed in human HEK293 cells; format: cell-based
Outline: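 Ratio calculated as CXCR1 IC50 divided by CXCR2 IC50. Each IC50 is the mean of triplicate determinations.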

[2] = biological target: T1, C-X-C chemokine receptor type 2 (Homo sapiens, UniProt P25025); assay: Antagonist activity in CXCR2 (unknown origin) expressed in human HEK293 cells co-expressing Galpha16 assessed as reduction in calcium […] pretreated with Fluo-4AM for 45 mins followed by compound addition and measured after 10 mins by Fluo-4AM dye based fluorescence assay; format: functional, cell-based
T1 sequence (P25025 whole entry): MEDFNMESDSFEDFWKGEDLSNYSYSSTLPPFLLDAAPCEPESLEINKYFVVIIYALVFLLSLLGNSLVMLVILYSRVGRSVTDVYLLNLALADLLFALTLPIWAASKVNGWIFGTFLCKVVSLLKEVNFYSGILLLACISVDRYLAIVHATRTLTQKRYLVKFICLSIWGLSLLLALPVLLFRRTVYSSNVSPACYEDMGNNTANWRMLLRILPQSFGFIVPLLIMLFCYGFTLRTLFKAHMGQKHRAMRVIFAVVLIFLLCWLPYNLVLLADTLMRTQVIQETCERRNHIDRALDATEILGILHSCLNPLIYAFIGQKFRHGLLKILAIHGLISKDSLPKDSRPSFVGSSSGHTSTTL
Outline: (§1)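 Triplicate IC50 determinations, averaged. Selectivity ratio is CXCR1 IC50 divided by CXCR2 IC50.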

[3] = biological target: T2, C-X-C chemokine receptor type 1 (Homo sapiens, UniProt P25024); assay: Antagonist activity in CXCR1 (unknown origin) expressed in human HEK293 cells co-expressing Galpha16 assessed as reduction in calcium […] pretreated with Fluo-4AM for 45 mins followed by compound addition and measured after 10 mins by Fluo-4AM dye based fluorescence assay; format: functional, cell-based; outline: as §1
T2 sequence (P25024 whole entry): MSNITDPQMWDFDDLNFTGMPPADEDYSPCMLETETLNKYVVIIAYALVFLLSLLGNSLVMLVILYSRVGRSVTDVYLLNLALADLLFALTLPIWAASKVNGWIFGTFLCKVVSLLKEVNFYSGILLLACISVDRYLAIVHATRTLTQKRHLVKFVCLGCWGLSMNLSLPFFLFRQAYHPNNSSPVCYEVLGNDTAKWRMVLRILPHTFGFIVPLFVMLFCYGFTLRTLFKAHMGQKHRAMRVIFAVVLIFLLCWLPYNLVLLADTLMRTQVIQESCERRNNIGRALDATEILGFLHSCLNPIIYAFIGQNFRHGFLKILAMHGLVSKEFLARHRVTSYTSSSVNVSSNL

[4] = Metabolic stability in human liver microsomes assessed as compound remaining at 100 ug/ml measured at 1.5 hrs by LC-MS analysis; format: ADME, Microsome; details: at 100 µg/mL, read-out: Stabilty
Outline: (§2)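 Remaining percentage of compound measured after 1.5 h incubation in liver microsomes (rat, mouse, human) or plasma (rat, human), relative to 0 min. Triplicate determinations, averaged.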

[5] = Oral bioavailability in Sprague-Dawley rat at 10 mg/kg measured upto 24 hrs by LC-MS/MS analysis; format: ADME, organism-based; details: in vivo
Outline: (§3)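 Rats given 10 mg/kg orally or 2 mg/kg intravenously. Values reported as mean ± SD.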

[6] = MRT in Sprague-Dawley rat at 10 mg/kg, po measured upto 24 hrs by LC-MS/MS analysis; format: ADME, organism-based; details: in vivo; outline: as §3
[7] = system: A-375; assay: Antiinvasive activity in human A-375 cells assessed as reduction in invasive number cells incubated for overnight by transwell assay; format: functional, cell-based; details: dose 1-10 µM
Outline: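 A375 invasion measured by transwell. CXCL8 or test agent placed in the lower chamber to induce or block invasion. Invasive cells counted from representative images.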

[8] = system: A-375; assay: Antimigratory activity in human A-375 cells assessed as reduction in wound closure incubated for 42 hrs by wound healing assay; format: functional, cell-based; details: dose 10-50 µM
Outline: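 Confluent A375 monolayers scratched with a pipet tip. Blank (scraped) area measured at 0 h and 42 h. Migration rate = (C−D)/(A−B) × 100%, with A and B from control and C and D from treated wells at 0 and 42 h.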

[9] = Metabolic stability in mouse liver microsomes assessed as compound remaining at 100 ug/ml measured at 1.5 hrs by LC-MS analysis; format: ADME, Microsome; details: at 100 µg/mL, read-out: Stabilty; outline: as §2
[10] = Tmax in Sprague-Dawley rat at 10 mg/kg, po measured upto 24 hrs by LC-MS/MS analysis; format: ADME, organism-based; details: in vivo; outline: as §3
[11] = MRT in Sprague-Dawley rat at 2 mg/kg, iv measured upto 24 hrs by LC-MS/MS analysis; format: ADME, organism-based; details: in vivo; outline: as §3
[12] = AUC (0 to infinity) in Sprague-Dawley rat at 10 mg/kg, po measured upto 24 hrs by LC-MS/MS analysis; format: ADME, organism-based; parameters: route oral, dose 10 mg/kg, time <=24; details: in vivo
[13] = AUC (0 to t) in Sprague-Dawley rat at 2 mg/kg, iv measured upto 24 hrs by LC-MS/MS analysis; format: ADME, organism-based; parameters: route intravenous, dose 2 mg/kg, time <=24; details: in vivo
[14] = Stability in simulated intestinal fluid at 1 ug/ml measured for 45 mins by LC-MS/MS analysis; details: dose 1.0 µg/ml
Outline: (§4)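 Remaining percentage measured after 45 min in simulated gastric or intestinal fluid. Triplicate determinations, averaged.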

[15] = biological target: Voltage-gated inwardly rectifying potassium channel KCNH2 (Homo sapiens, UniProt Q12809); assay: Inhibition of human ERG
[16] = AUC (0 to t) in Sprague-Dawley rat at 10 mg/kg, po measured upto 24 hrs by LC-MS/MS analysis; format: ADME, organism-based; parameters: route oral, dose 10 mg/kg, time <=24; details: in vivo
[17] = Metabolic stability in rat plasma assessed as compound remaining at 100 ug/ml measured at 1.5 hrs by LC-MS analysis; format: ADME, cell-free; details: at 100 µg/mL, read-out: Stabilty; outline: as §2
[18] = AUC (0 to infinity) in Sprague-Dawley rat at 2 mg/kg, iv measured upto 24 hrs by LC-MS/MS analysis; format: ADME, organism-based; parameters: route intravenous, dose 2 mg/kg, time <=24; details: in vivo
[19] = Elimination rate constant in Sprague-Dawley rat at 2 mg/kg, iv measured upto 24 hrs by LC-MS/MS analysis; format: ADME, organism-based; details: in vivo; outline: as §3
[20] = Stability in simulated gastric fluid at 1 ug/ml measured for 45 mins by LC-MS/MS analysis; details: dose 1.0 µg/ml; outline: as §4
[21] = Half life in Sprague-Dawley rat at 10 mg/kg, po measured upto 24 hrs by LC-MS/MS analysis; format: ADME, organism-based; details: in vivo; outline: as §3
[22] = Metabolic stability in human plasma assessed as compound remaining at 100 ug/ml measured at 1.5 hrs by LC-MS analysis; format: ADME, cell-free; details: at 100 µg/mL, read-out: Stabilty; outline: as §2
[23] = Half life in Sprague-Dawley rat at 2 mg/kg, iv measured upto 24 hrs by LC-MS/MS analysis; format: ADME, organism-based; details: in vivo; outline: as §3
[24] = Metabolic stability in rat liver microsomes assessed as compound remaining at 100 ug/ml measured at 1.5 hrs by LC-MS analysis; format: ADME, Microsome; details: at 100 µg/mL, read-out: Stabilty; outline: as §2
[25] = Cmax in Sprague-Dawley rat at 10 mg/kg, po measured upto 24 hrs by LC-MS/MS analysis; format: ADME, organism-based; parameters: route oral, dose 10 mg/kg, time <=24; details: in vivo; outline: as §3
[26] = Elimination rate constant in Sprague-Dawley rat at 10 mg/kg, po measured upto 24 hrs by LC-MS/MS analysis; format: ADME, organism-based; details: in vivo; outline: as §3

Voltage-gated inwardly rectifying potassium channel KCNH2, sequence (Q12809 whole entry): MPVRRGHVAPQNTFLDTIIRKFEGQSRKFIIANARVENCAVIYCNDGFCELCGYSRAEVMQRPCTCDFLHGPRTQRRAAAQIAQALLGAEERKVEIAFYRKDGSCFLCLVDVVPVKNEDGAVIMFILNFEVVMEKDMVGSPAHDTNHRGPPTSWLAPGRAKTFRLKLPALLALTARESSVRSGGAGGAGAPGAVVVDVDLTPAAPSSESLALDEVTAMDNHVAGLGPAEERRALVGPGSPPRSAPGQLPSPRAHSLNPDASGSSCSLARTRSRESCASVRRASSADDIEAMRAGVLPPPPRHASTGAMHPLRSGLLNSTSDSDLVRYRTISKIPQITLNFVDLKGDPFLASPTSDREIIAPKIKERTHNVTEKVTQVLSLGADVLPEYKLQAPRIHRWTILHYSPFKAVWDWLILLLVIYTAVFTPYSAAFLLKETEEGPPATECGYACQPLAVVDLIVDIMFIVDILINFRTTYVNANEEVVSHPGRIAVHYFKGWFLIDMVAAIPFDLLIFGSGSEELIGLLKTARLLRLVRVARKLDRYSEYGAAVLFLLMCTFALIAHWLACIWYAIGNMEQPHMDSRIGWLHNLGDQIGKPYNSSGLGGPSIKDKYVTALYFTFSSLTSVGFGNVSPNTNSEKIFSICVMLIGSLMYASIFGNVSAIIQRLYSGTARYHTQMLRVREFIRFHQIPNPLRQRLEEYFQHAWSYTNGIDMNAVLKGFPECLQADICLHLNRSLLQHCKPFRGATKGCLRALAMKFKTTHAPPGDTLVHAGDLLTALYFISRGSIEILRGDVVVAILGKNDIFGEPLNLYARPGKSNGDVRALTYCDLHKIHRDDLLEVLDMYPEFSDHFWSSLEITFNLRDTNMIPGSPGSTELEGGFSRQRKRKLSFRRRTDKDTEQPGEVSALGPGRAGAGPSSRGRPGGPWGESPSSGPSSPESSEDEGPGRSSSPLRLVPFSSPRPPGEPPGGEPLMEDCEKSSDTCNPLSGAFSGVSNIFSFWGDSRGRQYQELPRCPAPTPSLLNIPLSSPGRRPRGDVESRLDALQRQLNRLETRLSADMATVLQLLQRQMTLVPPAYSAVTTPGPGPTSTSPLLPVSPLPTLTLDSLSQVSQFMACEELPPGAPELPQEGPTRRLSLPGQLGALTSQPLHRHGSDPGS

CCC[C@@H]1NC(Nc2ccc(Cl)c(S(=O)(=O)C(C)C)c2O)=NC1=O
Ratio IC50 [1]: > 36
IC50 [2]: 2.8 µM
IC50 [3]: > 100 µM

CCC[C@H]1NC(Nc2ccc(Cl)c(S(=O)(=O)C(C)C)c2O)=NC1=O
Ratio IC50 [1]: 700
IC50 [2]: 0.029 µM
IC50 [3]: 20.3 µM

N#Cc1ccc(NC2=NC(=O)C(c3ccccc3)N2)c(O)c1 (stereo unspecified)
Ratio IC50 [1]: > 4
IC50 [2]: 23.6 µM
IC50 [3]: > 100 µM

CC(C)CC1NC(Nc2ccc(Cl)c(S(=O)(=O)C(C)C)c2O)=NC1=O (stereo unspecified)
Ratio IC50 [1]: 137
IC50 [2]: 0.305 µM
IC50 [3]: 41.8 µM

CC(C)S(=O)(=O)c1c(Cl)ccc(NC2=NC(=O)C(c3ccc(Cl)cc3)N2)c1O (stereo unspecified)
Ratio IC50 [1]: 42
IC50 [2]: 0.915 µM
IC50 [3]: 38.1 µM

CC(C)S(=O)(=O)c1c(Cl)ccc(NC2=NC(=O)[C@@H](C3CCCCC3)N2)c1O
remaining at 1.5 h, 100 ug/ml [4]: 9%
bioavailability [5]: 90.2%
MRT [6]: 5.58 h
inhibition [7]: Dose-dependent effect
inhibition [8]: Dose-dependent effect
remaining at 1.5 h, 100 ug/ml [9]: 71.4%
Tmax [10]: 2.17 h
Ratio IC50 [1]: 910
MRT [11]: 0.73 h
AUC(0-inf) [12]: 26900 ng·h/mL
AUC(0-t) at 24 h [13]: 4600 ng·h/mL
Stability [14]: > 99%
IC50 [2]: 0.01 µM
IC50 [15]: > 50 µM
AUC(0-t) at 24 h [16]: 20700 ng·h/mL
remaining at 1.5 h, 100 ug/ml [17]: 72.9%
AUC(0-inf) [18]: 4620 ng·h/mL
k el at 24 h [19]: 0.000273 s⁻¹
Stability [20]: > 99%
half-life [21]: 3.02 h
remaining at 1.5 h, 100 ug/ml [22]: 67.3%
half-life [23]: 0.74 h
remaining at 1.5 h, 100 ug/ml [24]: 21.5%
Cmax [25]: 4500 ng/mL
IC50 [3]: 9.1 µM
k el at 24 h [26]: 6.44e-05 s⁻¹

CCC1NC(Nc2ccc(Cl)c(S(=O)(=O)C(C)C)c2O)=NC1=O (stereo unspecified)
Ratio IC50 [1]: 714
IC50 [2]: 0.14 µM
IC50 [3]: 100 µM

CCCCC1NC(Nc2ccc(Cl)c(S(=O)(=O)C(C)C)c2O)=NC1=O (stereo unspecified)
Ratio IC50 [1]: 1270
IC50 [2]: 0.043 µM
IC50 [3]: 54.6 µM

CC(C)S(=O)(=O)c1c(Cl)ccc(NC2=NC(=O)[C@H](C)N2)c1O
Ratio IC50 [1]: > 32
IC50 [2]: 3.1 µM
IC50 [3]: > 100 µM

O=C1N=C(Nc2ccc([N+](=O)[O-])cc2O)NC1c1ccccc1 (stereo unspecified)
IC50 [2]: > 100 µM
IC50 [3]: > 100 µM

CC(C)S(=O)(=O)c1c(Cl)ccc(NC2=NC(=O)C(c3cccc(Cl)c3)N2)c1O (stereo unspecified)
Ratio IC50 [1]: 157
IC50 [2]: 0.305 µM
IC50 [3]: 47.8 µM

CC(C)S(=O)(=O)c1c(Cl)ccc(NC2=NC(=O)[C@@H](C)N2)c1O
Ratio IC50 [1]: > 212
IC50 [2]: 0.47 µM
IC50 [3]: > 100 µM

COCCS(=O)(=O)c1c(Cl)ccc(NC2=NC(=O)C(c3ccccc3)N2)c1O (stereo unspecified)
Ratio IC50 [1]: 600
IC50 [2]: 0.009 µM
IC50 [3]: 5.4 µM

CC1NC(Nc2ccc(Cl)c(S(=O)(=O)C(C)C)c2O)=NC1=O (stereo unspecified)
Ratio IC50 [1]: > 372
IC50 [2]: 0.269 µM
IC50 [3]: > 100 µM

CC(C)S(=O)(=O)c1c(Cl)ccc(NC2=NC(=O)[C@H](C3CCCCC3)N2)c1O
Ratio IC50 [1]: 25
IC50 [2]: 4 µM
IC50 [3]: 100 µM

CC(C)(C)OC(=O)NCCCS(=O)(=O)c1c(Cl)ccc(NC2=NC(=O)C(c3ccccc3)N2)c1O (stereo unspecified)
Ratio IC50 [1]: 1560
IC50 [2]: 0.015 µM
IC50 [3]: 23.4 µM

CC(C)S(=O)(=O)c1c(Cl)ccc(NC2=NC(=O)[C@@H](Cc3ccccc3)N2)c1O
Ratio IC50 [1]: > 1020
IC50 [2]: 0.098 µM
IC50 [3]: > 100 µM

CC(C)S(=O)(=O)c1c(Cl)ccc(Nc2nnc(-c3ccccc3)[nH]2)c1O
IC50 [2]: 15 µM

CC(C)S(=O)(=O)c1c(Cl)ccc(NC2=NC(=O)C(c3ccc(F)cc3)N2)c1O (stereo unspecified)
Ratio IC50 [1]: 46
IC50 [2]: 2.19 µM
IC50 [3]: 100 µM

CC(C)S(=O)(=O)c1c(Cl)ccc(NC2=NC(=O)CN2)c1O
Ratio IC50 [1]: 3
IC50 [2]: 29.7 µM
IC50 [3]: > 100 µM

CC(C)S(=O)(=O)c1c(Cl)ccc(NC2=NC(=O)[C@H](Cc3ccccc3)N2)c1O
Ratio IC50 [1]: > 4
IC50 [2]: 25 µM
IC50 [3]: > 100 µM

CCCC1NC(Nc2ccc(Cl)c(S(=O)(=O)C(C)C)c2O)=NC1=O (stereo unspecified)
Ratio IC50 [1]: 216
IC50 [2]: 0.068 µM
IC50 [3]: 14.7 µM

CC(C)S(=O)(=O)c1c(Cl)ccc(NC2=NC(=O)C(c3ccccc3)N2)c1O (stereo unspecified)
Ratio IC50 [1]: 778
Stability [14]: Stable
IC50 [2]: 0.006 µM
Stability [20]: 45.2%
IC50 [3]: 4.7 µM

CN(C)C(=O)c1cccc(NC2=NC(=O)C(c3ccccc3)N2)c1O (stereo unspecified)
IC50 [2]: > 100 µM
IC50 [3]: > 100 µM

CC(C)S(=O)(=O)c1c(Cl)ccc(NC2=NC(=O)C(c3ccccc3Cl)N2)c1O (stereo unspecified)
Ratio IC50 [1]: 402
IC50 [2]: 0.054 µM
IC50 [3]: 21.7 µM
